Tests used:
OR51E1 (Homo sapiens) = target: T1, OR51E1 (Homo sapiens) (UniProt Q8TCB6); details: stereoisomer not certain
T1 sequence (whole entry): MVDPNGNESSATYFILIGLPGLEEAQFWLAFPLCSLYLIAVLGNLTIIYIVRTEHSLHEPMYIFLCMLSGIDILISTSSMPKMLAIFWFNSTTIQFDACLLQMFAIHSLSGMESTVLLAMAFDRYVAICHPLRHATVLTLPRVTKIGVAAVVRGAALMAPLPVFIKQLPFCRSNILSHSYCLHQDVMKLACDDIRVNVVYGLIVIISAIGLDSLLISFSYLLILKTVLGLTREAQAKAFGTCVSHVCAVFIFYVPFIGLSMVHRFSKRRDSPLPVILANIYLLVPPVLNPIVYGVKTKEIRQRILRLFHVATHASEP
How it was run: (§1)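 Values were gathered from published papers (main text and supplementary material), with extra details requested from the original authors when needed, and checked for typos and inconsistencies. Each receptor–molecule pair is called responsive (active) if the original authors judged the measured signal statistically different from baseline, and non-responsive (inactive) otherwise. Assay methods varied by source, often transient mammalian cell-line luciferase assays. Recorded details include cell line, G-protein, co-transfected protein and tags.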

OR51E2 (Homo sapiens) = target: T2, OR51E2 (Homo sapiens) (UniProt Q9H255); details: stereoisomer not certain
T2 sequence (whole entry): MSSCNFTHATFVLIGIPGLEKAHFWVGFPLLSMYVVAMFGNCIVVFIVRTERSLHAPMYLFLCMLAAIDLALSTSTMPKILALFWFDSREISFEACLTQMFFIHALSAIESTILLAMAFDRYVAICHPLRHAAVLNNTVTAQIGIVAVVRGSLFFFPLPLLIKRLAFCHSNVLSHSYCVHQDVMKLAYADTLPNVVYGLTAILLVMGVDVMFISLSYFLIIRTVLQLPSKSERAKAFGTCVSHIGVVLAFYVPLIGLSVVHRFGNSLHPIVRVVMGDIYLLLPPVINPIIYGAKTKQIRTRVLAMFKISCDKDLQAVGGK
How it was run: as §1

| SMILES | odorant receptor agonist call (OR51E1 (Homo sapiens)) | odorant receptor agonist call (OR51E2 (Homo sapiens)) |
| --- | --- | --- |
| CCCCCC=O | inactive | inactive |
| CCCCCCCCCS | inactive | inactive |
| CCC(C(=O)O)c1ccccc1 (stereo not drawn) | inactive | inactive |
| CCCCCO | inactive | inactive |
| CCCCCCCC(C)=O | inactive | inactive |
| CCCCOC(=O)C(C)OC(=O)CCC (stereo not drawn) | active | inactive |
| C=CCOC(=O)CCCCCC | inactive | inactive |
| CCCCC(=O)O | – | inactive |
| CCCCCC1=C(C)CCC1=O | inactive | inactive |
| CC(C)=CCCC(C)CCO (stereo not drawn) | inactive | inactive |
| CCCCOC=O | inactive | inactive |
| CCCC(=O)C(C)=O | inactive | inactive |

Source: the M2OR odorant receptor database
